From paper PMC5900865 (Clinical Pharmacology in Drug Development, 2017)

Tests used:
CYP2C8 = conditions: cited from earlier work
CYP2D6 = conditions: cited from earlier work
[1] = system: healthy adult men and women; test: Study 1B safety evaluation; format: in vivo, human
Method in brief: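 Double-blind, placebo-controlled (2:1) multiple-dose study. Men received 5, 10 or 20 mg and women 5 or 10 mg, oral and fed, daily on days 1–12. Women were dosed only after that dose was assessed in men. Participants were discharged day 17, with post-study exam day 20. AEs, weight, vitals, 12-lead ECG and clinical labs were recorded. TEAE incidence, intensity and drug relationship were assessed by dose and sex versus placebo.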

healthy adult men = test: Study 1A safety evaluation; format: in vivo, human
Method in brief: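 Randomized, double-blind, placebo-controlled study in healthy Japanese men. Single oral doses rose from 2.5 to 40 mg, doubling over 5 cohorts of 9 (2:1 drug:placebo). Each escalation followed review of safety data to day 5 and PK data to 48 h. AEs, body weight, vital signs, 12-lead ECG and haematology, chemistry, coagulation and urinalysis were recorded. TEAE incidence, intensity and drug relationship were compared with placebo.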

CYP3A4/5 = conditions: cited from earlier work

## Cc1ccc(Sc2ccccc2N2CCNCC2)c(C)c1 [Vortioxetine, 1‐[2‐(2,4‐dimethylphenylsulfanyl)phenyl]piperazine]
CYP2C8
  inhibitory or inducing effect in vitro: No inhibitory or inducing effect
CYP2D6
  inhibitory or inducing effect in vitro: No inhibitory or inducing effect
[1]; healthy men
  tolerated multiple dose: up to 20 mg
[1]; healthy women
  tolerated multiple dose: ≤ 10 mg
[1]; multiple doses, all groups
  intensity of TEAEs: all TEAEs were mild in intensity
Healthy adult men; healthy men
  tolerated single dose: up to 20 mg
Healthy adult men; single 40‐mg dose group
  AEs reported: Seven AEs
CYP3A4/5
  inhibitory or inducing effect in vitro: No inhibitory or inducing effect
